This excerpt belongs to a sample that is enriched for hits.
HCT116 bCat-KO: beta-catenin-lacking colon tumor cell growth suppression; HCT116 beta-catenin knockout viability, CellTiter-Glo, 60 h; active compounds read low; AID 818; 1.5% of 140,000 active; viability, % at 10 µM;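 active means viability at or under a set limit, the compound median less 4 SD, cut at about 6% in these data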;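 further: 0% = Hyamine 1622 control at 20 µM and 100% = untreated cell control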
PTEN del growth: PTEN-deleted cell growth suppression; HCT116 PTEN-null viability, CellTiter-Glo, 60 h; active compounds read low; AID 827; 1.2% of 140,000 active; viability, % at 10 µM;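 active means viability at or below a set limit, 4 SD under the median of all tested compounds, cut at about 3.7% in these data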;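 further: PTEN knockout HCT116 line with beta catenin targeted HCT116 as companion control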
Fibroblast inh: blocks proliferation of human lung fibroblasts; 1.1% of 85,000 active; LL 47 human lung fibroblast viability, ATP luminescence; active compounds read low; viability, % at 10 µM;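 active means viability at or below 50% in the single dose screen; inactive means viability above 50%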;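 further: compound exposure lasted 72 h before the ATP readout; 100% = median luminescence of untreated cell-only wells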
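Material: human lung fibroblast line LL 47, low passage; Evaluation: viability percentage against median untreated-cell control; Buffer or medium: 15% FBS in IMEM; Incubation: 72 h compound exposure at 37 °C after overnight plating; Dosing: 0.1% DMSO in all compound wells; Measured by: CellTiter-Glo luminescence.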
H69AR inhibit: blocks growth of human H69AR lung tumor cells; H69AR lung tumor viability, ATP luminescence, 72 h; active compounds read low; viability, % at 10 µM; 6% of 85,000 active; AID 598;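 active means viability at or below 40%; inactive means viability above 40%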;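 further: multidrug resistant small cell line overexpressing MRP-1 efflux transporter; 100% = mean luminescence of untreated control wells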
HUVEC prolif 384: inhibitors of human endothelial cell proliferation | HUVEC proliferation, CellTiter-Glo luminescence, 72 h; active compounds read low | viability, % at 10 µM (by protocol) | 1.1% of 86,000 active;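 active means viability at or below 30%; inactive means viability above 30%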;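 further: 100% = median luminescence of DMSO-only cell control wells on each plate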
* marks the source's active call; other numbers are inactive results.

`CCc1cc2c(=O)n(Cc3ccco3)c(SCc3c(C)noc3C)nc2s1` gave HCT116 bCat-KO 24, PTEN del growth 22, Fibroblast inh 49*, H69AR inhibit 13* and HUVEC prolif 384 56.
Screening COc1ccc([N+](=O)[O-])cc1C1NN=C(c2ccccc2O)S1 (stereo not given) returned HCT116 bCat-KO 72, PTEN del growth 69, Fibroblast inh 61, H69AR inhibit 27* and HUVEC prolif 384 74.
O=C(Nc1ccc2nc(-c3ccccc3)[nH]c2c1)c1ccco1 was read as HCT116 bCat-KO 75, PTEN del growth 73, Fibroblast inh 93, H69AR inhibit 39* and HUVEC prolif 384 88.
COc1ccccc1N1C(=O)N(C(C)=O)C2C1Nc1ccccc1N2C (stereo not given) was read as HCT116 bCat-KO 83, PTEN del growth 93, Fibroblast inh 90, H69AR inhibit 31* and HUVEC prolif 384 26*.
For CCC(c1nnnn1Cc1ccco1)N(Cc1ccccc1OC)Cc1cc2cc(C)ccc2[nH]c1=O (stereo not given) the results were HCT116 bCat-KO 55, PTEN del growth 40, Fibroblast inh 86, H69AR inhibit 79 and HUVEC prolif 384 81.
Screening CCOc1ccc(N(CC(=O)Nc2ccc(C)c(C)c2)S(=O)(=O)c2c(C)noc2C)cc1 returned HCT116 bCat-KO 29, PTEN del growth 27, Fibroblast inh 90, H69AR inhibit 48 and HUVEC prolif 384 67.
COc1cccc(CNC(=O)C2CCN(S(=O)(=O)N3CCCC3)CC2)c1 was read as HCT116 bCat-KO 85, PTEN del growth 99, Fibroblast inh 95, H69AR inhibit 97 and HUVEC prolif 384 102.
Screening CCCCCOP(=O)(OCCCCC)C1(NS(=O)(=O)c2ccccc2)C=CC(=O)c2ccccc21 (stereo not given) returned HCT116 bCat-KO 85, PTEN del growth 70, Fibroblast inh 87, H69AR inhibit 19* and HUVEC prolif 384 61.
`CCN(CC)c1ccc(C2NCC(c3ccc([N+](=O)[O-])cc3)O2)cc1` (stereo not given) gave HCT116 bCat-KO 88, PTEN del growth 97, Fibroblast inh 92, H69AR inhibit 103 and HUVEC prolif 384 88.
Screening CCOC(=O)COc1ccc(S(=O)(=O)N2CCc3ccccc3C2)cc1 returned HCT116 bCat-KO 87, PTEN del growth 88, Fibroblast inh 61, H69AR inhibit 92 and HUVEC prolif 384 6.2*.
Screening CCOP(=O)(c1ccccc1)C1(O)CCCCC1 (stereo not given) returned HCT116 bCat-KO 91, PTEN del growth 90, Fibroblast inh 105, H69AR inhibit 100 and HUVEC prolif 384 101.
`CC(=O)c1c(C)[nH]c(C(=O)CSc2nc3ccccc3c(=O)n2CCCN2CCOCC2)c1C` gave HCT116 bCat-KO 59, PTEN del growth 58, Fibroblast inh 81, H69AR inhibit 66 and HUVEC prolif 384 86.
COC(=O)c1ccc2c(=O)n(CC3CCCO3)c(SCC(=O)Nc3ccccc3OC)nc2c1 (stereo not given) was read as HCT116 bCat-KO 77, PTEN del growth 66, Fibroblast inh 113, H69AR inhibit 83 and HUVEC prolif 384 86.
For O=C(NO)c1ccc(C(=O)N(C2CCCCC2)C2CCCCC2)cc1 the results were HCT116 bCat-KO 67, PTEN del growth 71, Fibroblast inh 86, H69AR inhibit 14* and HUVEC prolif 384 83.
For C=CCOC(=O)C1=C(C)NC(SCC(=O)Nc2ccccc2)=C(C#N)C1c1ccco1 (stereo not given) the results were HCT116 bCat-KO 83, PTEN del growth 84, Fibroblast inh 71, H69AR inhibit 52 and HUVEC prolif 384 48.
O=C(NCc1cccnc1)c1sc2cc(Cl)ccc2c1Cl was read as HCT116 bCat-KO 41 and PTEN del growth 61.
For CCC1CCCCN1S(=O)(=O)c1ccc(C(=O)Nc2nnc(-c3cccs3)o2)cc1 (stereo not given) the results were HCT116 bCat-KO 13, PTEN del growth 11, Fibroblast inh 71, H69AR inhibit 20* and HUVEC prolif 384 64.
Cc1ccc(Cl)cc1N1CCN(CC(O)COCc2ccco2)CC1 (stereo not given) was read as HCT116 bCat-KO 71 and PTEN del growth 68.
`Cc1ccc(-c2cn(-c3ccccc3)c(SCC(=O)NC3CCS(=O)(=O)C3)n2)cc1C` (stereo not given) gave HCT116 bCat-KO 88 and PTEN del growth 95.
CCOC(=O)NC(NCCc1ccccc1)(C(F)(F)F)C(F)(F)F was read as HCT116 bCat-KO 101, PTEN del growth 104, Fibroblast inh 98, H69AR inhibit 12* and HUVEC prolif 384 98.
`O=C(CCSCc1ccccc1Cl)N1CCN(c2cccc(Cl)c2)CC1` gave HCT116 bCat-KO 61, PTEN del growth 60, Fibroblast inh 95, H69AR inhibit 88 and HUVEC prolif 384 70.
Screening CC(=O)c1nc(N2C(=O)CC(Cc3ccc(C)cc3)C2=O)sc1C (stereo not given) returned HCT116 bCat-KO 95 and PTEN del growth 88.
CCNC(=S)N/N=C/c1sc(N2CCCCC2)nc1-c1cccs1 was read as HCT116 bCat-KO 81 and PTEN del growth 79.
For C=CCSc1nnc2nc3c(nn12)c1cc(C)ccc1n3CC=C the results were HCT116 bCat-KO 93, PTEN del growth 80, Fibroblast inh 92, H69AR inhibit 66 and HUVEC prolif 384 85.
`COc1ccc(Nc2ncnc3c2oc2ccccc23)cc1` gave HCT116 bCat-KO 85, PTEN del growth 80, Fibroblast inh 98, H69AR inhibit 39* and HUVEC prolif 384 91.
For C=CCNC(=O)C1CC(=O)N(c2ccc(OCC(=O)Nc3ccccc3)cc2)C1 (stereo not given) the results were HCT116 bCat-KO 87, PTEN del growth 101, Fibroblast inh 97, H69AR inhibit 87 and HUVEC prolif 384 90.
Screening O=C1/C(=C/c2ccc([N+](=O)[O-])cc2)C=C(c2ccccc2)N1c1ccc(O)cc1 returned HCT116 bCat-KO 2.2*, PTEN del growth 2.2*, Fibroblast inh 54, H69AR inhibit 26* and HUVEC prolif 384 9.9*.
For CCOC(=O)c1ccccc1NS(=O)(=O)c1ccc(C)cc1 the results were HCT116 bCat-KO 23, PTEN del growth 21, Fibroblast inh 88, H69AR inhibit 11* and HUVEC prolif 384 74.
`O=C(CCc1c[nH]c2ccccc12)NC1CC1` gave HCT116 bCat-KO 105, PTEN del growth 111, Fibroblast inh 110, H69AR inhibit 78 and HUVEC prolif 384 95.
Screening O=C(/C=C/c1ccccc1)/C=C/c1ccccc1 returned HCT116 bCat-KO 0.8* and PTEN del growth 0.7*.
For CCOC(=O)CSc1nnc(CNC(=O)c2cccs2)n1-c1cc(C)ccc1C the results were HCT116 bCat-KO 93, PTEN del growth 89, Fibroblast inh 109, H69AR inhibit 81 and HUVEC prolif 384 95.
CCOC(=O)c1c(-c2ccc(C)o2)csc1NC(=O)CSc1nncs1 was read as HCT116 bCat-KO 100, PTEN del growth 92, Fibroblast inh 97, H69AR inhibit 31* and HUVEC prolif 384 89.
For CCOC(=O)c1cnc(SC)nc1Oc1cccc(NS(=O)(=O)c2ccc(C)cc2)c1 the results were HCT116 bCat-KO 81 and PTEN del growth 85.
`CN1C(=O)N(C)C2(c3ccccc3)Nn3c(s/c(=C/c4ccccc4)c3=O)=NC12c1ccccc1` (stereo not given) gave HCT116 bCat-KO 65, PTEN del growth 74, Fibroblast inh 91, H69AR inhibit 38* and HUVEC prolif 384 103.
Screening CN1CCN(Cc2cc(=O)oc3cc4c(cc23)CCC4)CC1 returned HCT116 bCat-KO 79, PTEN del growth 92, Fibroblast inh 100, H69AR inhibit 85 and HUVEC prolif 384 93.
Screening CCCOc1ccccc1NC(=O)/C=C/C(N)=O returned HCT116 bCat-KO 101, PTEN del growth 106, Fibroblast inh 60, H69AR inhibit 2.1* and HUVEC prolif 384 86.
